IC50, ED50 and inhibition in vivo data for five molecules are collected here from ChEMBL document CHEMBL1133218, “N-[(R,R)-(E)-1-(4-chloro-benzyl)-3-(2-oxo-azepan-3-ylcarbamoyl)-allyl]-N-methyl-3,5-bis-trifluoromethyl-benzamide: an orally active neurokinin NK1/NK2 antagonist” (Bioorg Med Chem Lett, 2000).

Test [1] deals with T1, Substance-K receptor (Homo sapiens, UniProt P21452).
T1 sequence (P21452 whole entry): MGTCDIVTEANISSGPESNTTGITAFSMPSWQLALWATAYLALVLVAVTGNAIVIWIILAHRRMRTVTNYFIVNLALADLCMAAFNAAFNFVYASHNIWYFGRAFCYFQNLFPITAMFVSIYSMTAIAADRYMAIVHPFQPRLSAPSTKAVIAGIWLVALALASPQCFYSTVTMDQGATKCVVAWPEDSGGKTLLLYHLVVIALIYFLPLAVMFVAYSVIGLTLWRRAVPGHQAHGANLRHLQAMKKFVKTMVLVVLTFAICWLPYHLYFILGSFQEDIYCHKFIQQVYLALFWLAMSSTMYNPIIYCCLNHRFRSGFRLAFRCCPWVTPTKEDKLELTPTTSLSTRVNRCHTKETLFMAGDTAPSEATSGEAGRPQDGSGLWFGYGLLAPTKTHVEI
The experiment in a line: In vitro inhibition of [125I]NKA binding to transfected Chinese hamster ovary cells (CHO cells) expressing recombinant human Tachykinin receptor 2. In kind it is cell-based. Summed up:
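Binding of 0.05 nM [125I]-NKA (2200 Ci/mmol) to 3×10^5 hNK2-transfected CHO cells in 20 mM HEPES pH 7.4 with 2 mM MnSO4 and 6 mM MgCl2, across a range of drug concentrations. Incubated 20 min at room temperature. Nonspecific binding taken with 50 nM NKA. Rapid filtration, 4 washes in ice-cold Tricine, filter radioactivity by scintillation counting, triplicates.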

For test [2], the system named is Cavia porcellus. The experiment in a line: In vivo inhibition against beta-Ala8-NKA-induced bronchoconstriction in guinea pig at 2 h. In kind it is functional.
For test [3], the system named is Cavia porcellus. The test is described as follows: In vivo inhibition against beta-Ala8-NKA-induced bronchoconstriction in guinea pig at 4 h. The format is functional.
Test [4] relates to Cavia porcellus. The experiment in a line: In vivo inhibition against Sar9SP-induced bronchoconstriction in guinea pigs at 2 h. The format is functional.
In test [5] the test system is Cavia porcellus. The experiment in a line: In vivo inhibition against Sar9SP-induced bronchoconstriction in guinea pigs at 4 h. In kind it is functional.
Test [6] relates to Cavia porcellus. The test is described as follows: In vivo inhibition against Sar9SP-induced bronchoconstriction in guinea pigs at 1 mg/kg for 12 h. The format is functional.

`CN(C(=O)c1cc(C(F)(F)F)cc(C(F)(F)F)c1)[C@@H](/C=C/C(=O)N[C@@H]1CCCCNC1=O)Cc1ccc(Cl)cc1`: the concentration for half-maximal inhibition (IC50) in test [1] is 24 nM. Also, the ED50 in test [2] was determined as 0.9 mg/kg; in test [3], 0.73 mg/kg; in test [4], 0.036 mg/kg; in test [5], 0.03 mg/kg. Moreover, the inhibition in vivo at 1 mg/kg in test [6] was 85%.

As to `CN(C(=O)c1cc(C(F)(F)F)cc(C(F)(F)F)c1)[C@H](/C=C/C(=O)N[C@@H]1CCCCNC1=O)Cc1ccc(Cl)cc1`, in test [1], the half-inhibitory concentration (IC50) was 123 nM.

As to `CN(C(=O)c1cc(C(F)(F)F)cc(C(F)(F)F)c1)[C@H](/C=C/C(=O)N[C@H]1CCCCNC1=O)Cc1ccc(Cl)cc1`, the IC50 in test [1] worked out at 300 nM.

On to `CN(C(=O)c1cc(C(F)(F)F)cc(C(F)(F)F)c1)[C@@H](/C=C/C(=O)N[C@H]1CCCCNC1=O)Cc1ccc(Cl)cc1` (mixture of isomers), for which the IC50 in test [1] stood at 120 nM.

`CN(C(=O)c1cc(C(F)(F)F)cc(C(F)(F)F)c1)C(/C=C/C(=O)NC1CCCCNC1=O)Cc1ccc(Cl)cc1` (mixture of isomers): the concentration for half-maximal inhibition (IC50) in test [1] came to 55 nM.

The IC50 is the concentration needed to halve the response being measured. The term ED50 denotes the midpoint of the dose-response relation. Usually inhibition in vivo stands for the share of the control response that was lost under treatment.
